Screening results from PubChem.
FGF22 binding: FGF22 (human) thermal shift binding; 340,000 compounds, 1.5% hits; recombinant FGF22 thermal shift, SYPRO orange fluorescence; percent of sucrose octasulfate shift, DMSO zero; Q9HCT0; activity (Tm shift, normalised), % at 9.99 µM;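 active = mean Tm shift, scaled 0 neutral to 100 positive control, at about 1.3% or above, every replicate too, limit read from the data; inconclusive = no clear call, values can overlap the other calls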
Target sequence (Q9HCT0 whole entry, looked up): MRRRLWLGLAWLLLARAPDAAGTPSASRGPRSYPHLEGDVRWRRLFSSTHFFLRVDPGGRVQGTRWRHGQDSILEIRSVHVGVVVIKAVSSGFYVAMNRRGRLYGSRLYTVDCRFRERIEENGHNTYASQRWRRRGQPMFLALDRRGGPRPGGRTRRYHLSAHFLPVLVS
DENV2 CPE: protects cells from dengue virus 2 cytopathic effect; DENV2-infected cells, cytopathic effect rescue, plate reader; CPE inhibition, % at 9.99 µM; 350,000 compounds, 1.7% hits; AID 651640; in the data active = CPE inhibition above about 20%, passing the limit was not always enough; inconclusive = no clear call, values can overlap the other calls; tested in BHK-21 cells
Xi reactivation: activators of X-chromosome reactivation in mouse fibroblasts; XiGFP mouse fibroblasts, % GFP-positive cells imaging, 3 d; cells co-treated with 5-aza-dC sensitizer; scaled so ellipticine positive control = 100%; activation, % at 7.58 µM; 360,000 compounds, 0.055% hits; AID 743238;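 active = mean normalized replicate activation at least 10% and every replicate at or above 10%; inconclusive = only one of the two criteria met; inactive = mean below 10% and not all replicates reach 10%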
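Schedule: 3 d treatment, 15 min room-temperature fixation; system: 68-5-11 XiGFP fibroblast line; buffer or medium: DMEM plus 5-aza-dC sensitizer; control set: ellipticine 6 µM positive control; compound: one concentration, pinned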
ARNT TACC3 PPI: disruptors of human ARNT/TACC3 interaction. Q9Y6A5. AlphaScreen His-ARNT PAS-B/GST-TACC3 binding, luminescence; TACC3 fragment carries E629A point mutation. inhibition, % at 9.99 µM. 390,000 compounds, 0.66% hits. AID 623870;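 active = mean inhibition of replicates at least 50% and at least half of replicates each reaching 50%; inconclusive = half or more replicates reach 50% but mean below 50%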
FN deposit inh: fibronectin deposition inhibition; AH1F fibroblasts, Alexa488-fibronectin deposition fluorescence, overnight; inhibition, % at 12.6 µM; 350,000 compounds, 0.086% hits; AID 743247;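 active = mean inhibition across replicates of 30% or more, regardless of how many single replicates reach that level; inconclusive = mean under 30% yet at least half of replicates reach 30%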
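test system = AH1F fibroblasts assembling fluorescent fibronectin matrix | quantity = 10000 AH1F cells per well | buffer or medium = DMEM plus 2% serum, read in PBS | doses = single dose, pinned | incubation = 1 h cell attachment, overnight exposure to compound and label | detection = fluorescence at 485 nm excitation, 525 nm emission | read-out basis = inhibition from reduced deposited-fibronectin fluorescence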
SIRT5 inh: blocks human SIRT5 desuccinylation of peptide. AID 652115. Purified SirT5, succinyl-peptide AMC, trypsin-coupled fluorescence. Q9NXA8. inhibition, % at 15 µM. 330,000 compounds, 1.1% hits; in the data active = inhibition above about 15%; inconclusive = no clear call, values can overlap the other calls
Target sequence (Q9NXA8 whole entry, looked up): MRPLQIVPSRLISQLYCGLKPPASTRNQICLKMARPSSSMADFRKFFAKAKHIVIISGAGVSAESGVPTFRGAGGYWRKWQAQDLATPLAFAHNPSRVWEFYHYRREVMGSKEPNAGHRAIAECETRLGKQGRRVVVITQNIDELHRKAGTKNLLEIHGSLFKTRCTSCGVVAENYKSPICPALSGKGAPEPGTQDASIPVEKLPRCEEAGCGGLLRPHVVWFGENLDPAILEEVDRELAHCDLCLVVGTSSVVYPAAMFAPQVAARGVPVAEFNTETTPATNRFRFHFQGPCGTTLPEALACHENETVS
Large screens that a line does not name were inactive. Compounds with a hit are over-represented: about 3.8% of the library has one in this group of screens.

O=C(NCC1CCCO1)C(=O)N/N=C/c1ccc(O)c(Cl)c1 (stereo not given)	none
c1ccn2cc(-c3ccc4c(c3)OCCO4)nc2c1	FGF22 binding 43
C[C@@H]1CN([C@H](C)CO)C(=O)Cc2cc(NC(=O)CCC(F)(F)F)ccc2O[C@@H]1CN(C)C(=O)Nc1cccc2ccccc12	DENV2 CPE 30
OC[C@@H]1[C@@H](c2ccc(-c3ccccc3)cc2)[C@H]2CN(CCC(F)(F)F)CCCCN12	DENV2 CPE 20
COc1cc([N+](=O)[O-])cc(/C=N/NC(=O)CSc2ccccn2)c1O	none
C/C=C\C(=O)Nc1cccc(C2=NOC3(C2)C[C@@H](C(N)=O)N(C(=O)c2ccc(OC)cc2)C3)c1 (stereo not given in full)	DENV2 CPE 22 (no result: ARNT TACC3 PPI)
C[C@@H]1CN([C@H](C)CO)C(=O)c2cc(NC(=O)Nc3ccc4c(c3)OCO4)ccc2O[C@H]1CN(C)C(=O)Nc1ccc2c(c1)OCO2	none (no result: FN deposit inh)
COc1ccccc1S(=O)(=O)N[C@@H]1CC[C@@H](CCn2cc(C3CCCC3)nn2)O[C@H]1CO	none (no result: FGF22 binding, ARNT TACC3 PPI)
COc1cccc(C(=O)c2c(-c3ccccc3)ncc3cc(OC)c(OC)cc23)c1	DENV2 CPE 27, Xi reactivation inconclusive
COCC(=O)N1CC2(CCN(Cc3cncnc3)CC2)c2c(n(C)c3cc(OC)ccc23)[C@H]1CO	DENV2 CPE 50 (no result: ARNT TACC3 PPI, FN deposit inh, SIRT5 inh)
C[C@H](CO)N1C[C@H](C)[C@@H](CN(C)Cc2ccc(Cl)c(Cl)c2)Oc2ccc(NC(=O)Nc3cccc4ccccc34)cc2CC1=O	none (no result: FN deposit inh)
COc1ccccc1CNC(=O)C1CCN(S(=O)(=O)c2ccc(-n3cnnn3)cc2)CC1	none
C[C@H](CO)N1C[C@H](C)[C@@H](CN(C)Cc2ccc(-c3ccccc3)cc2)Oc2c(NC(=O)CCCCCC(=O)Nc3ccccc3N)cccc2C1=O	none (no result: ARNT TACC3 PPI, FN deposit inh)
COc1ccc(S(=O)(=O)N2CCC(C(=O)NCCC(=O)NCc3cccnc3)CC2)cc1	DENV2 CPE 75 (no result: ARNT TACC3 PPI)
CC(C)NC(=O)Nc1ccc2c(c1)CC(=O)N([C@H](C)CO)C[C@@H](C)[C@@H](CN(C)Cc1ccc(C(=O)O)cc1)O2	DENV2 CPE 68.2 (no result: FN deposit inh)
COc1ccc(NC(=O)N(C)C[C@@H]2Oc3ccc(NC(=O)c4ccncc4)cc3CC(=O)N([C@@H](C)CO)C[C@@H]2C)cc1	DENV2 CPE 28 (no result: FN deposit inh)
C[C@H]1CN([C@@H](C)CO)C(=O)c2cccc(NC(=O)CCCCCC(=O)Nc3ccccc3N)c2O[C@@H]1CN(C)Cc1ccc(Oc2ccccc2)cc1	SIRT5 inh 24.5 (no result: ARNT TACC3 PPI, FN deposit inh)
COc1ccc(NC(=O)c2ccc(NC(=O)CN3CCN(c4ccccc4O)CC3)cc2)cc1	FGF22 binding 43 (no result: ARNT TACC3 PPI, SIRT5 inh)
COc1ccccc1C(=O)N1C[C@H]2[C@@H](c3ccccc31)[C@H](CO)N2C(=O)C1CCOCC1	none (no result: FN deposit inh)
O=C(COc1ccc(Cl)cc1Cl)Nc1ccc(CN2CCOCC2)cc1	none
C[C@@H]1CN([C@H](C)CO)S(=O)(=O)c2ccc(C#CC(C)(C)O)cc2O[C@H]1CN(C)Cc1ccccc1	none
Cn1c(-c2ccc3c(c2)OCO3)cnc1N	ARNT TACC3 PPI 54 (no result: FGF22 binding, DENV2 CPE, Xi reactivation, SIRT5 inh)
CNC[C@H]1OCCCC[C@@H](C)Oc2ccc(N(C)C)cc2C(=O)N([C@H](C)CO)C[C@H]1C	DENV2 CPE inconclusive, SIRT5 inh 15 (no result: FN deposit inh)
C[C@@H]1CN([C@H](C)CO)C(=O)c2cc(NS(=O)(=O)c3ccccc3)ccc2O[C@@H](C)CCCCO[C@H]1CN(C)Cc1ccc(C(F)(F)F)cc1	SIRT5 inh 19 (no result: FGF22 binding)
CC1(C)Cc2c(c(-c3ccco3)nc3sc4c(NCCO)ncnc4c23)CO1	FGF22 binding 43 (no result: ARNT TACC3 PPI)
COc1ccc2c(c1OC)C(=O)N(c1ccccc1)C2=O	none (no result: ARNT TACC3 PPI)
C[C@@H]1CN([C@H](C)CO)C(=O)Cc2cc(NC(=O)CCC(F)(F)F)ccc2O[C@H]1CN(C)C(=O)Nc1ccc(F)cc1	DENV2 CPE inconclusive (no result: FN deposit inh)
CO[C@@H]1CN(C)C(=O)c2ccc(NC(=O)C3CCOCC3)cc2OC[C@@H](C)N(C(C)=O)C[C@H]1C	none (no result: SIRT5 inh)
C[C@H](NC(=O)[C@H]1[C@H](CO)[C@H]2Cn3c(cccc3=O)[C@H]2N1S(C)(=O)=O)c1ccccc1	none (no result: FN deposit inh)
